Drawing on ChEMBL document CHEMBL1156546, “Synthesis and positive inotropic activity of N-(4,5-dihydro-[1,2,4]triazolo[4,3-a]quinolin-7-yl)-2-(piperazin-1-yl)acetamide derivatives” (2008), this text covers Activity for 20 compounds.

For assay [1], the species on record is Oryctolagus cuniculus. Description: Inotropic effect on isolated rabbit heart assessed as increase in left atrium stroke volume. Type of assay: functional. Set-up: concentration or dose not given beside the values. A digest of the protocol: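 Isolated perfused rabbit left atrium, HEPES buffer pH 7.4 (mM: 118 NaCl, 4.7 KCl, 2.5 CaCl2, 1.2 MgCl2, 25 NaHCO3, 10 glucose, 10 HEPES; 0.1% BSA) pumped at 1.25 mL/min. 60 min stabilization, pacing 1.5 Hz. Single dose 3×10^-5 M (DMSO stock diluted in buffer) after control cycle; 12-min cycles, stroke volume read every 2 min. Reported as % stroke volume increase, means ± SE, ANOVA.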

The species named for assay [2] is Oryctolagus cuniculus. Description: Chronotropic effect on isolated rabbit heart assessed as change in heart beats. Type of assay: functional. In outline: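 Heart rate measured in isolated rabbit hearts from the electrocardiogram in a volume conduction model. Samples at 3×10^-5 M, dissolved in DMSO and diluted in HEPES buffer. Rate recorded before (control) and after sample. Means ± SE, repeated measures compared by ANOVA, P < 0.05.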

Calls of active or inactive are those of the source. No cut-off for these calls is given here.

With `Cc1nnc2n1-c1ccc(NC(=O)CN3CCN(C(=O)c4cccc([N+](=O)[O-])c4)CC3)cc1CC2`, the outcome in the assay filed under Oryctolagus cuniculus [1] (Cardiac atrium) was inactive.
For `Cc1[nH]c(=O)c(C#N)cc1-c1ccncc1` [MILRINONE], the Activity in the assay listed under Oryctolagus cuniculus [1] amounted to 4.7%.
For the compound `Cc1nnc2n1-c1ccc(NC(=O)CN3CCN(Cc4ccccc4Br)CC3)cc1CC2`, the outcome in the assay filed under Oryctolagus cuniculus [1] (Cardiac atrium) was inactive.
As to `O=C(CN1CCN(C(=O)c2cccc(Cl)c2)CC1)Nc1ccc2c(c1)CCc1nnc(Cc3ccccc3)n1-2`, the Activity in the assay filed under Oryctolagus cuniculus [1] is given as 2.4%.
Regarding `COc1cc(CN2CCN(CC(=O)Nc3ccc4c(c3)CCc3nnc(C)n3-4)CC2)ccc1OCc1ccccc1`, the results for the Activity in the assay filed under Oryctolagus cuniculus [2] and in the assay listed under Oryctolagus cuniculus [1] were 111.5 bpm and 9%, respectively.
As for `Cc1ccc(C(=O)N2CCN(CC(=O)Nc3ccc4c(c3)CCc3nnc(Cc5ccccc5)n3-4)CC2)cc1`, the Activity in the assay listed under Oryctolagus cuniculus [1] was 0.7%.
As to `Cc1nnc2n1-c1ccc(NC(=O)CN3CCN(Cc4ccccc4)CC3)cc1CC2`, the result in the assay listed under Oryctolagus cuniculus [1] (Cardiac atrium) was inactive.
For the compound `Cc1nnc2n1-c1ccc(NC(=O)CN3CCN(Cc4ccc5c(c4)OCO5)CC3)cc1CC2`, the Activity in the assay filed under Oryctolagus cuniculus [2] turned out to be 136.9 bpm; in the assay filed under Oryctolagus cuniculus [1], 5.1%.
Consider `CC(=O)N1CCN(CC(=O)Nc2ccc3c(c2)CCc2nnc(C)n2-3)CC1`, for which the result in the assay listed under Oryctolagus cuniculus [1] (Cardiac atrium) was inactive.
Turning to `O=C(CN1CCN(Cc2ccc3c(c2)OCO3)CC1)Nc1ccc2c(c1)CCc1nnc(Cc3ccccc3)n1-2`, the Activity is 89.2 bpm in the assay listed under Oryctolagus cuniculus [2] and 5.2% in the assay listed under Oryctolagus cuniculus [1].
As for `Cc1cccc(C(=O)N2CCN(CC(=O)Nc3ccc4c(c3)CCc3nnc(C)n3-4)CC2)c1`, the Activity in the assay listed under Oryctolagus cuniculus [1] was found to be 8.8%.
For the compound `Cc1cccc(C(=O)N2CCN(CC(=O)Nc3ccc4c(c3)CCc3nnc(Cc5ccccc5)n3-4)CC2)c1`, the Activity in the assay filed under Oryctolagus cuniculus [1] is on record as 0.5%.
On to `O=C(CN1CCN(C(=O)c2ccccc2)CC1)Nc1ccc2c(c1)CCc1nnc(Cc3ccccc3)n1-2`, for which the outcome in the assay listed under Oryctolagus cuniculus [1] (Cardiac atrium) was inactive.
Take `Cc1nnc2n1-c1ccc(NC(=O)CN3CCN(C(=O)c4ccccc4)CC3)cc1CC2`: the outcome in the assay filed under Oryctolagus cuniculus [1] (Cardiac atrium) was inactive.
For `O=C(CN1CCN(Cc2ccccc2)CC1)Nc1ccc2c(c1)CCc1nnc(Cc3ccccc3)n1-2`, the Activity was found to be 109.3 bpm in the assay listed under Oryctolagus cuniculus [2] and 13.2% in the assay listed under Oryctolagus cuniculus [1].
`Cc1ccc(C(=O)N2CCN(CC(=O)Nc3ccc4c(c3)CCc3nnc(C)n3-4)CC2)cc1`: in the assay filed under Oryctolagus cuniculus [1], the Activity is recorded as 1.3%.
Consider `Cc1nnc2n1-c1ccc(NC(=O)CN3CCN(C(=O)c4ccc([N+](=O)[O-])cc4)CC3)cc1CC2`, for which the result in the assay listed under Oryctolagus cuniculus [1] (Cardiac atrium) was inactive.
Regarding `COc1ccc(CN2CCN(CC(=O)Nc3ccc4c(c3)CCc3nnc(C)n3-4)CC2)cc1`, the Activity is on record as 105.6 bpm in the assay listed under Oryctolagus cuniculus [2] and 10.1% in the assay listed under Oryctolagus cuniculus [1].
Regarding `Cc1nnc2n1-c1ccc(NC(=O)CN3CCN(C(=O)c4cccc(Cl)c4)CC3)cc1CC2`, the outcome in the assay filed under Oryctolagus cuniculus [1] (Cardiac atrium) was inactive.
As for `COc1ccc(C(=O)N2CCN(CC(=O)Nc3ccc4c(c3)CCc3nnc(C)n3-4)CC2)cc1OC`, the Activity in the assay filed under Oryctolagus cuniculus [2] turned out to be 129.2 bpm; in the assay filed under Oryctolagus cuniculus [1] it was 5.3%.
